# Test results reported in ChEMBL document CHEMBL1138638, “Azepinone as a conformational constraint in the design of kappa-opioid receptor agonists” (Bioorg Med Chem Lett, 2004).
# Key:
# [1] = molecular target: T1, Kappa-type opioid receptor (Homo sapiens, UniProt P41145); assay: Binding affinity for human Kappa opioid receptor
# Mu-type opioid receptor [2] = molecular target: T2, Mu-type opioid receptor (Homo sapiens, UniProt P35372); assay: Inhibition percent of compound towards human Mu opioid receptor; design: concentration or dose not given beside the values; conditions: concentration not given here
# [3] = molecular target: T3, Delta-type opioid receptor (Homo sapiens, UniProt P41143); assay: Inhibition percent of compound towards human Delta opioid receptor; design: concentration or dose not given beside the values; conditions: concentration not given here
# Mus musculus [4] = assay: Effective dose required to induce sedation was determined in mouse when administered orally; format: functional; conditions: po
# In short: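 Mice placed on a raised plastic platform (11 × 7.5 × 3 cm). Latency to step fully off the platform was timed before oral dosing (baseline sedation latency) and 30 min after. ED50 reported with range in parentheses.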
# [5] = molecular target: T1, Kappa-type opioid receptor; assay: Binding affinity for human Opioid receptor kappa 1
# [6] = molecular target: Opioid receptors; mu & kappa (Homo sapiens) (UniProt P41145+P35372); assay: Selectivity for kappa opioid receptor over mu opioid receptor; format: protein assay
# [7] = molecular target: Opioid receptors; delta & kappa (Homo sapiens) (UniProt P41145+P41143); assay: Selectivity for kappa opioid receptor over delta opioid receptor; format: protein assay
# [8] = molecular target: T3, Delta-type opioid receptor; assay: Binding affinity for human Delta opioid receptor
# Mu-type opioid receptor [9] = molecular target: T2, Mu-type opioid receptor; assay: Binding affinity for human Mu opioid receptor
# Mus musculus [10] = assay: Effective dose required to inhibit acetic acid induced writhing in mouse when administered orally; format: functional; conditions: po
# In short: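 Mice dosed orally with vehicle or test agent; 15 min later given 0.6% acetic acid intraperitoneally. Writhes counted over a 10 min period starting 5 min after the acid injection. ED50 reported with range in parentheses.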
# Rattus norvegicus [11] = species: Rattus norvegicus; assay: Percent inhibition of rotarod performance based on the comparison of baseline and post-treatment rotarod latencies; format: functional
# Rattus norvegicus [12] = assay: Effective dose required to inhibit formalin induced flinching in rat as a measure of antinociception activity when administered orally; format: functional; conditions: po
# T2 sequence (P35372 whole entry): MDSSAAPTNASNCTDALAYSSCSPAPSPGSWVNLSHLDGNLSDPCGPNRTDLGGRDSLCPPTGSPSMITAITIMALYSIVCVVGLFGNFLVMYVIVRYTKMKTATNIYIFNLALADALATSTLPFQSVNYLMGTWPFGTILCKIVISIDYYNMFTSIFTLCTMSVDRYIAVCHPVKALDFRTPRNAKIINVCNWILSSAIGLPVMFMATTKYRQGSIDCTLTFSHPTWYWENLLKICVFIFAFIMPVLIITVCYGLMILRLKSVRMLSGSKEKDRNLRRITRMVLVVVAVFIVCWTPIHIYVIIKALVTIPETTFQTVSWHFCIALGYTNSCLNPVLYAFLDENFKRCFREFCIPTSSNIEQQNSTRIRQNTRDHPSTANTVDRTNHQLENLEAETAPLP
# T3 sequence (P41143 whole entry): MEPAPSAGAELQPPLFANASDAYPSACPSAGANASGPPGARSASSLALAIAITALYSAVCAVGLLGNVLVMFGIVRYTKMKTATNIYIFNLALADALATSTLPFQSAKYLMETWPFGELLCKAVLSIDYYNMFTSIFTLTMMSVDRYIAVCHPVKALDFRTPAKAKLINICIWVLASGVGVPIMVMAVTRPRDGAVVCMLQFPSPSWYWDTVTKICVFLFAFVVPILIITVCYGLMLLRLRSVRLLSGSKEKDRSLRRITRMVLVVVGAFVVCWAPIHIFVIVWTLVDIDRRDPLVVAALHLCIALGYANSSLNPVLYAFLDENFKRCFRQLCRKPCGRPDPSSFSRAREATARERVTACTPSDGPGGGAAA
# T1 sequence (P41145 whole entry): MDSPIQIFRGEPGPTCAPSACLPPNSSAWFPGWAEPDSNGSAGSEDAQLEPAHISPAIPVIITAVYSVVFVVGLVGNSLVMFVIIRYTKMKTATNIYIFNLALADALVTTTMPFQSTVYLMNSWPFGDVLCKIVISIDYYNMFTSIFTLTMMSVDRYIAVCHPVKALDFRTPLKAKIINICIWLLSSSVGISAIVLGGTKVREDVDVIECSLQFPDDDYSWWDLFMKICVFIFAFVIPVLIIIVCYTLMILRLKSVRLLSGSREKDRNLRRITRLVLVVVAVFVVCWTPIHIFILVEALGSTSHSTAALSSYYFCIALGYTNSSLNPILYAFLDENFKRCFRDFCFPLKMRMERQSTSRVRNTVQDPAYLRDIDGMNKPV
# Opioid receptors; mu & kappa (Homo sapiens), sequence (P35372 whole entry, looked up): as the sequence (P35372 whole entry) above
# Opioid receptors; mu & kappa (Homo sapiens), sequence (P41145 whole entry, looked up): as the sequence (P41145 whole entry) above
# Opioid receptors; delta & kappa (Homo sapiens), sequence (P41143 whole entry, looked up): as the sequence (P41143 whole entry) above
# Opioid receptors; delta & kappa (Homo sapiens), sequence (P41145 whole entry, looked up): as the sequence (P41145 whole entry) above
SMILES,Ki [1] [nM],inhibition (Mu-type opioid receptor [2]) [%],inhibition [3] [%],further results
COc1ccc(C2CC=CCN(C(CN3CCCC3)c3ccccc3)C2=O)cc1 (stereo not drawn),22,< 60,< 60,
CN(C(=O)Cc1ccc(Cl)c(Cl)c1)C(CN1CCCC1)c1ccccc1 (stereo not drawn),,,,ED50 (Mus musculus [4]): 7.5 mg/kg
O=C1C(c2ccc(Cl)cc2)CC=CCN1C(CN1CCCC1)c1ccccc1 (stereo not drawn),,< 60,< 60,Ki [5]: 2 nM
O=C1[C@H](c2ccc(Cl)c(Cl)c2)CC=CCN1[C@H](CN1CC[C@H](O)C1)c1ccccc1,0.2,,,Selectivity [6]: 1000; Selectivity [7]: 1000
COc1ccc([C@H]2CC=CCN(C(CN3CCCC3)c3ccccc3)C2=O)cc1 (stereo partly drawn),800,< 60,< 60,
O=C1[C@@H](c2ccc(Cl)cc2)CC=CCN1C(CN1CCCC1)c1ccccc1 (stereo partly drawn),35,< 60,< 60,
O=C1C(c2ccc(C(F)(F)F)cc2)CC=CCN1C(CN1CCCC1)c1ccccc1 (stereo not drawn),0.72,< 60,,Ki [8]: 1000 nM
O=C1[C@@H](c2ccc(Cl)c(Cl)c2)CC=CCN1C(CN1CCCC1)c1ccccc1 (stereo partly drawn),,< 60,< 60,Ki [5]: 17 nM
O=C1C(c2ccc(Cl)c(Cl)c2)CC=CCN1C(CN1CCCC1)c1ccccc1 (stereo not drawn),,,,Ki (Mu-type opioid receptor [9]): 1000 nM; ED50 (Mus musculus [10]): 1.6 mg/kg; Ki [5]: 0.34 nM; Ki [8]: 370 nM; ED50 (Mus musculus [4]): 48 mg/kg; Inhibition (Rattus norvegicus [11]): 54%; ED50 (Rattus norvegicus [12]): 2.7 mg/kg
O=C1C(Oc2ccc(Cl)c(Cl)c2)CC=CCN1C(CN1CCCC1)c1ccccc1 (stereo not drawn),2.6,< 60,< 60,
O=C1[C@H](c2ccc(Cl)c(Cl)c2)CC=CCN1[C@H](CN1CCCC1)c1ccccc1,12,,,Selectivity [6]: 1000; Selectivity [7]: 1000
O=C1C(c2cccc(S(=O)(=O)N3CCCC3)c2)CC=CCN1C(CN1CCCC1)c1ccccc1 (stereo not drawn),1900,< 60,< 60,
